Screening results deposited in PubChem by The Scripps Research Institute Molecular Screening Center.
In the library only some 1.9% were active in any assay of this set; here they are far more common.
CHRM5 antagonist = antagonists of human muscarinic M5 receptor (CHRM5); P08912; CHO-hM5 cells, Fluo-8 calcium fluorescence, ACh EC80; inhibition, % at 3 µM; 360,000 tested, 0.59% active;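 active means inhibition above a per-plate cutoff, the mean of that plate's test compounds plus 3 SD, cut at about 27% in these data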
Target sequence (P08912 whole entry, looked up): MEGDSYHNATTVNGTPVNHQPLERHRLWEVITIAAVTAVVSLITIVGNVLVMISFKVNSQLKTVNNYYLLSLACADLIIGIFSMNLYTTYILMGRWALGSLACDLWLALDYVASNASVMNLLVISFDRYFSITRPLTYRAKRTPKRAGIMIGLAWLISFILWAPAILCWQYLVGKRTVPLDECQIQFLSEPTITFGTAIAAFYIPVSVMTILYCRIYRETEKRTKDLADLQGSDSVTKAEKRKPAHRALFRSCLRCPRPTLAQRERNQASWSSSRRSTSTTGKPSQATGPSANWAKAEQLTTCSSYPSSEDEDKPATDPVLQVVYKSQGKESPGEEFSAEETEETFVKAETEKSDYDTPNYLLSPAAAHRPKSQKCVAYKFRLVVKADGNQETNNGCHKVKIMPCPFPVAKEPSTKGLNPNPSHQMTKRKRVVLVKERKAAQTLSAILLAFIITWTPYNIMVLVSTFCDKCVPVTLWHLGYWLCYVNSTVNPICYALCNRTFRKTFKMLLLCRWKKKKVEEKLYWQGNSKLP
M4 ag = agonists of human muscarinic M4 receptor (CHRM4); P08173; CHO-K1 hM4/Gqi5, Fluo-8 calcium fluorescence; vehicle 0%, full acetylcholine response 100%; activation, % at 3 µM; 360,000 tested, 0.14% active; AID 624127;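 active means activation above the run mean over all test wells plus 3 SD, cut at about 32% in these data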;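 further: peak over basal fluorescence ratio per well then scaled between controls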
M5 ag = CHRM5 agonism in calcium assay; activation, % at 3 µM; 360,000 tested, 0.19% active; P08912; CHO-K1 hM5 cells, Fluo-8 calcium fluorescence; 0% DMSO wells, 100% maximal acetylcholine response;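 active means activation above the run's mean over test compounds plus 3 SD, cut at about 23% in these data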;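 further: signal is peak over basal fluorescence ratio across the kinetic read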
M4 PAM = CHRM4 positive allosteric modulation; P08173; CHO-K1 hM4/Gqi5, Fluo-8 calcium fluorescence, ACh EC20; 0% = ACh EC20, 100% = maximal ACh; activation, % at 3 µM; 360,000 tested, 0.4% active; AID 624126;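 active means activation above its plate's cutoff, the mean activation of sample wells plus 3 SD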
CHRM4 antagonist = blocks acetylcholine activation of human M4 receptor; CHO-hM4 cells, ACh EC80, Fluo-8 calcium fluorescence; 360,000 tested, 0.73% active; inhibition, % at 3 µM; P08173;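 active means inhibition above its plate's cutoff, the mean inhibition of sample wells plus 3 SD, cut at about 27% in these data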
CHRM5 PAM = CHRM5 positive allosteric modulation | 360,000 tested, 0.3% active | AID 624038 | CHO-K1 hM5, Fluo-8 calcium, ACh EC20 PAM; 0% = ACh EC20, 100% = ACh EC100 | P08912 | activation, % at 3 µM;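 active means activation above the run cutoff, the mean activation of all test compounds plus 3 SD, cut at about 18% in these data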
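Assay system: CHO-K1 hM5 cells / Incubation: Fluo-8 loading 80 min at 37 °C plus 30 min room temperature / Technique: Fluo-8 calcium dye fluorescence, kinetic read / Repeats: single replicate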
Each line names hits and unclear results; the compound was inactive in the other large screens.

Cc1cc(C)n(S(=O)(=O)c2ccc(F)cc2)n1	none
Cc1nnsc1C(=O)N1CCCC(C)(C(=O)NS(=O)(=O)C2CC2)C1 (stereo not given)	M4 PAM 20
CCCCNC(=O)C(NC(=O)c1ccc2ccccc2c1)C(=O)c1ccccc1 (stereo not given)	none
COc1ccc(C(N)c2csc(Nc3ccc(S(C)(=O)=O)cc3)n2)cc1 (stereo not given)	none
O=C(CN1CCN(c2ccccc2)CC1)Nc1ccc(-n2cnnn2)cc1	CHRM4 antagonist 30.2
CC(C)CCNC(=O)C1(C)CCN1Cc1ccc2ccccc2c1 (stereo not given)	none
O=C(Nc1ccc2c(c1)OCCO2)C1c2ccccc2OCC(=O)N1Cc1ccco1 (stereo not given)	none
COc1cc(SC)ccc1C(=O)NCCc1c[nH]c2ccccc12	none
CCC(=O)Nc1ccc2c(c1)OC[C@@H](C)N(Cc1ccccc1F)C[C@@H](C)[C@@H](OC)CN(C)C2=O	none
CCCCN1C(=N)N([C@@H](C)CN2CCC[C@H]2CN2C(N)=NC[C@@H]2Cc2ccccc2)C[C@H]1Cc1ccccc1	CHRM4 antagonist 40
CC(C)(C)N(Cc1cc2ccccc2[nH]c1=O)C(=O)C1CCCCC1	CHRM5 antagonist 79
COc1ccc(N(CC(=O)Nc2c(C)n(C)n(-c3ccccc3)c2=O)S(=O)(=O)c2ccc(F)cc2)cc1	M4 PAM 22, CHRM5 PAM 21
O=C(CC1C(=O)NCCN1Cc1cccc(F)c1)NCCCN1CCCC1=O (stereo not given)	none
O=C(/C=C/c1cccc(Cl)c1)c1ccc([N+](=O)[O-])o1	CHRM4 antagonist 29
N#Cc1cc(C(=O)c2ccccc2O)cn(-c2nccs2)c1=O	CHRM5 antagonist 28.3, M4 ag 70.8, M5 ag 68.0, CHRM4 antagonist 36.3
COC(=O)c1csc(-c2ccc(CO)o2)n1	none
O=C(NCc1cccc(C(F)(F)F)c1)C1C(=O)Nc2ccccc2C(=O)N1Cc1ccccc1 (stereo not given)	none
COc1ccc(CCn2cc(C#N)c(=O)[nH]c2=O)cc1OC	none
O=C(NCc1ccncc1)C(=O)N/N=C/c1ccc(OCc2ccccc2)cc1	none
CCOc1ccc(Nc2cc(C)nc3c(C)cccc23)cc1	CHRM5 PAM 19.8
N#Cc1cc(C(=O)c2cc(F)ccc2O)cn(-c2nccs2)c1=O	CHRM5 antagonist 29.4, M4 ag 96.5, M5 ag 61.7
COC(=O)[C@@]12C[C@@H](CC(=O)NCc3ccc(C)o3)C(=O)N(Cc3ccc4c(c3)OCO4)C1=CCC(C)(C)C2	none
O=c1c2cccnc2n(-c2ccccc2)n1Cc1ccc(Cl)cc1	M4 PAM 22
Cc1nc(-c2cccc(NC(=O)c3ccc(Br)o3)c2)cs1	CHRM5 antagonist 26.9
CCCc1nc2cc(C)c(Br)c(C)n2c1Cc1ccc(OC)cc1C	none
CC(C)C(=O)Nc1nc2cc3c(cc2s1)OCCO3	none
CC(C)CNCC(=O)N1c2ccccc2Sc2ccccc21	CHRM5 antagonist 74, CHRM4 antagonist 52
Cc1cccc(N2CC(O)(c3cccs3)[N+]3=C2CCCC3)c1C (stereo not given)	CHRM4 antagonist 29.6
Cc1cc(O)c(-c2cc(C(=O)Nc3ccc(S(=O)(=O)N4CCOCC4)cc3)[nH]n2)cc1C	none
CCCCCCCCn1c2c(c(=N)c3ccccc31)CCC2	CHRM5 antagonist 48, CHRM4 antagonist 58
Cc1cccc(C)c1C(=NCCCN(C)C)c1ccccc1	CHRM5 antagonist 80, CHRM4 antagonist 38
COc1cc(NC(=O)CN(C)S(=O)(=O)c2ccc(C)cc2)cc(OC)c1	M4 PAM 18
COc1ccccc1-c1csc(C(O)c2ccc(F)c(F)c2)n1 (stereo not given)	none
Cc1ccc(S(=O)(=O)N2CCOCC2)cc1NC(=O)CN(C)CC(=O)Nc1cccc(F)c1	none
Cc1nc(-c2ccc(C(=O)Nc3cc(S(N)(=O)=O)ccc3C)cc2)cs1	CHRM4 antagonist 30.4
CC(=O)N1CCN(c2ccc(Oc3ccc([N+](=O)[O-])c(C(F)(F)F)c3)cc2)CC1	CHRM5 antagonist 27.3
CSc1ccc(/C=c2\s/c(=C\C(=O)C(C)(C)C)n(CC(=O)NCCC3=CCCCC3)c2=O)cc1	none
C=CCN(CC=C)C(=O)C1c2ccccc2Oc2ccccc21	none
Cc1oc2c(CN3CCCC3)c(O)ccc2c(=O)c1-c1ccccc1	none
O=C1/C(=C\c2cccc(O)c2O)SC(=S)N1Cc1ccccc1	none
Cc1ccc2nc(SCC(=O)N3CCC(Cc4ccccc4)CC3)nc(=O)n2c1	M4 ag 34.9
c1csc(CCNc2ncnc3sc4c(c23)CCC4)c1	CHRM5 antagonist 32.3
CCCNC(=O)Cn1c(=O)/c(=C/c2ccc(-c3ccc([N+](=O)[O-])cc3)o2)s/c1=C\C(=O)C(C)(C)C	CHRM5 antagonist 53.3, M4 ag 34.7, M5 ag 122.7
NC(=O)CC(NC(=O)Cc1cccc2ccccc12)c1ccc(NCCOc2ccccc2)c([N+](=O)[O-])c1 (stereo not given)	M4 PAM 27.5
NC(=O)CC(NC(=O)Cc1cccc2ccccc12)c1ccc(NCc2ccc(F)c(F)c2)c([N+](=O)[O-])c1 (stereo not given)	M4 PAM 23.9
Cc1ccccc1-c1cc2nc(NCc3ccccc3F)n(C)c(=O)c2s1	none
Cn1c(SCc2nc3ccccc3[nH]2)nnc1-c1cnccn1	CHRM5 PAM 18.5
CCCCCCn1c(SCC(=O)NC2CCS(=O)(=O)C2)nc2ccccc2c1=O (stereo not given)	none
O=C1CCCN1CCCNc1nc(NCc2cccs2)nc2ccsc12	M4 ag 96.1, M5 ag 40.7, CHRM4 antagonist 52.6
c1ccc(CCCNc2ncnc3nc[nH]c23)cc1	none
CCn1cc([N+](=O)[O-])c(C(=O)N2CCCc3ccccc32)n1	M4 PAM 22
Cn1nnnc1SCCNCc1ccccc1OCc1ccc(Cl)cc1	CHRM4 antagonist 26.8
COc1cccc(-c2sc3ccccc3c2-c2ccc(OCCN(C)C)cc2)c1	CHRM4 antagonist 47
